Published values from different studies.
Lines come from different studies, so protocols differ.
Organism: Plasmodium falciparum
Effect on: parasite growth

Compound | technique | strain | time | setting | IC50
COC1=CC(c2ccc[nH]2)=NC1=Cc1ccc(CCCCCCCCCCCCO)[nH]1 | – | 7G8 | – | drug-resistant strain, blood stage | 58 nM
NC(N)=NC(=O)c1cc(C#Cc2ccc(C(F)(F)F)c(C(=O)Nc3ccccn3)c2)cc(C(F)(F)F)c1 | – | K1 | – | drug-resistant strain, blood stage | 19 nM
C[C@@H]1CC[C@H]2[C@@H](C)C(=O)O[C@@H]3O[C@@]4(C)CC[C@@H]1[C@]32OO4 | – | W2 | 72 h | drug-resistant strain, blood stage | 0.0038 µg/mL
CCN(CC)CCCC(C)Nc1ccnc2cc(Cl)ccc12 (centres unmarked) | – | W2 | – | drug-resistant strain, blood stage | 0.1 µg/mL
Clc1ccc2c(c1)nc(C1CCNCC1)n2Cc1ccccc1 | – | K1 | – | drug-resistant strain, blood stage | 76 nM
CCN(CC)CCCC(C)Nc1ccnc2cc(Cl)ccc12 (centres unmarked) | – | W2 | 72 h | drug-resistant strain, blood stage | 0.1 µg/mL
CCN(CC)CCCC(C)Nc1ccnc2cc(Cl)ccc12 (centres unmarked) | – | W2 | – | drug-resistant strain | 310 nM
NCCCNc1nc2cc(Br)ccc2n1Cc1ccccc1 | – | K1 | – | drug-resistant strain, blood stage | 1010 nM
CC1=C(C)C(c2ccc[nH]2)=NC1=Cc1ccc(CCCCCCCCCC(C)O)[nH]1 (centres unmarked) | – | DD2 | – | drug-resistant strain, blood stage | 1190 nM
OC(c1cc(C(F)(F)F)nc2c(C(F)(F)F)cccc12)C1CCCCN1 (centres unmarked) | – | 3D7 | – | blood stage | 4.8 nM
NC1CCN(c2nc3cc(Cl)ccc3n2Cc2ccccc2)CC1 | – | K1 | – | drug-resistant strain, blood stage | 14 nM
CCN(CC)CCCC(C)Nc1ccnc2cc(Cl)ccc12 (centres unmarked) | – | 7G8 | – | drug-resistant strain, blood stage | 63 nM
CCCCCCCCCCOc1cc2c(O)c(C(=O)OCC)cnc2cc1OCC | SYBR Green | HB3 | – | blood stage | < 5.7 nM
COC1=CC(c2ccc[nH]2)=NC1=Cc1ccc(CCCCCCCCCCO)[nH]1 | – | 7G8 | – | drug-resistant strain, blood stage | 168 nM
C[C@@H]1CC[C@H]2[C@@H](C)C(=O)O[C@@H]3O[C@@]4(C)CC[C@@H]1[C@]32OO4 | – | D6 | – | blood stage | 0.005 µg/mL
COC1=CC(c2ccc[nH]2)=NC1=Cc1ccc(CCCCCCCCCCCO)[nH]1 | – | 7G8 | – | drug-resistant strain, blood stage | 93 nM
CCN(CC)CCCC(C)Nc1ccnc2cc(Cl)ccc12 (centres unmarked) | imaging | W2 | 48 h | drug-resistant strain, blood stage | 0.234 µg/mL
